Compound activity: PubChem BioAssay, several laboratories
Sampled rows, rich in hits. Any-hit rate of the full collection: about 2.6%.
Rce1 inhib = yeast Rce1p protease inhibitors, primary screen, biochemical, fluorescence, cell-free homogeneous. yeast membranes, quenched prenylated peptide cleavage fluorescence. calls only. 0.27% of 290,000 active. AID 2563, 2010;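 active = fall in fluorescence gain of 50% or more versus controls, with final raw signal at or below 3038400; inconclusive = same 50% fall but final raw signal above 3038400; inactive = fall in fluorescence gain under 50%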;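 note: plate controls were neutral control wells for no effect and wells lacking membranes for full effect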
Target sequence (Q03530 whole entry, looked up): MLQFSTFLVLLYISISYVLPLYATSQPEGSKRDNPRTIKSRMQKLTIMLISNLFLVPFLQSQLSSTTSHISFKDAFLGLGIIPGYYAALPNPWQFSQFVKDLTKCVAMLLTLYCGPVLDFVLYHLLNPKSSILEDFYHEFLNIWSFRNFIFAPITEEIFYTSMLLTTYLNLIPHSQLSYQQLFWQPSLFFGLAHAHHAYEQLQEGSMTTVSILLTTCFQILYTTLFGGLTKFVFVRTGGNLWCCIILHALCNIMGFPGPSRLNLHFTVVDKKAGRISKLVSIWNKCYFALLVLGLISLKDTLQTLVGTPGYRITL
TAAR1 ag = human TAAR1 agonists, primary screen, Fluo-8 calcium fluorescence, CHO RD-HGA16 cells; vehicle wells 0%, saturating PEA agonist 100%; activation, % at 3 µM; 0.99% of 360,000 active; AID 624467, 2012;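 active = activation above the mean activation of all test compounds in the run plus 3 SD, cut at about 38% in these data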
Target sequence (Q96RJ0 whole entry, looked up): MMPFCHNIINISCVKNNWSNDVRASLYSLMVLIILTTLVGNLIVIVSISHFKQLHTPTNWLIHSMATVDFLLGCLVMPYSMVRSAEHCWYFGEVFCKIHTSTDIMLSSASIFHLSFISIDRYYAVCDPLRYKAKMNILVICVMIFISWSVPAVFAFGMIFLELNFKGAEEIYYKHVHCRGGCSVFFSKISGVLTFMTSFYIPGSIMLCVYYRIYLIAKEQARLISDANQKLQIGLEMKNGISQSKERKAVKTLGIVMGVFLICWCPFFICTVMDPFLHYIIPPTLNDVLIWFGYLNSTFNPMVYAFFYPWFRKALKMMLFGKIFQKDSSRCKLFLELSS
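Test system: RD-HGA16 (CHO) cells co-expressing Gα16 and hTAAR1; dosing: one-point dosing at 3 µM (nominal); timing: 17-24 h seeding, 75 min 37 °C dye, 30 min RT; signal: kinetic Fluo-8 calcium fluorescence; read-out basis: % activation relative to PEA EC100 response; controls: DMSO and PEA EC100; replicates: n 1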
VLA-4 inh = inhibition in human VLA-4 binding assay, primary screen, VLA-4 allosteric modulator project, MLPCN library, flow cytometry, VLA-4 expressing cells; Integrin alpha-4 (Homo sapiens), P13612; 0.2% of 330,000 active; AID 2557, 2010; inhibition, % (about 7 µM as worked out from the volumes in the protocol); ligand binding flow cytometry; in the data active = inhibition above about 50%
Platelet DG rel = inhibitors of platelet dense granule secretion, primary screen, cell-based, MLPCN, human platelets; 0.22% of 300,000 active; AID 1663, 2009; inhibition, %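 (compounds screened at 7.5 µM in platelet-rich plasma)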; human platelet-rich plasma, SFLLRN dense granule ATP release, luminescence;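 active = mean replicate score, as percent of positive control, at or above 50; inconclusive = mean below 50 but at least one replicate at or above 50; inactive = mean and every replicate below 50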
TAAR1 antag = human TAAR1 antagonists, primary screen, Fluo-8 calcium fluorescence, CHO RD-HGA16 cells; Trace amine-associated receptor 1 (Homo sapiens), Q96RJ0; antagonist; inhibition, % at 3 µM; 1.5% of 360,000 active;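 active = inhibition above a per-plate cutoff, the mean inhibition of test compounds on that plate plus 3 SD, cut at about 49% in these data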;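 note: 0% = DMSO plus EC80 beta-PEA response and 100% = DMSO alone without agonist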
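System: RD-HGA16 CHO cells with stable hTAAR1 and Gα16 | Probe or stimulus: EC80 β-phenethylamine stimulus | Dosing: 3 µM, single point | Times: Dye loading 75 min at 37 °C, then 30 min room temperature | Measured by: Fluo-8 calcium-sensitive fluorescence | Read-out basis: % inhibition of agonist calcium response | Replicates: n of 1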
TAAR1 ag conf = human TAAR1 agonists, retest of hits, confirmation, Fluo-8 calcium fluorescence, CHO RD-HGA16 cells. shares compounds with TAAR1 ag. scaled: DMSO 0%, maximal phenethylamine 100%. activation, % at 3 µM. 82% of 2,400 active;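 active = activation above a cutoff set at the run's mean compound activation plus 3 SD, cut at about 39% in these data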
Ga16 ag counter = nonselective calcium mobilization agonists, CHO-Ga16 cells, counter-screen for hTAAR1 agonist project, cell-based, fluorescence, CHO-Ga16 parental line | 50% of 2,400 active | AID 651787, 2012 | shares compounds with TAAR1 ag | activation, % at 3 µM | Fluo-8 calcium fluorescence; normalized to maximal ATP response, DMSO zero;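 active = activation above the run cutoff, the mean activation over all tested wells plus 3 SD, cut at about 12% in these data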;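 note: 0% = DMSO wells and 100% = maximal ATP response on the peak over basal ratio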
TAAR1 desens = TAAR1 desensitization by agonist hits, confirmation, counter-screen for TAAR1 agonist project, cell-based, fluorescence, tachyphylaxis; 46% of 2,400 active; inhibition, % at 3 µM; shares compounds with TAAR1 ag; CHO RD-HGA16 hTAAR1, Fluo-8 calcium, beta-PEA response inhibition; AID 651951, 2012;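 active = inhibition above the run cutoff, the mean inhibition of all test compounds plus 3 SD, cut at about 49% in these data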;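 note: beta-PEA stimulus applied at its EC80; loss of beta-PEA calcium signal after compound pretreatment read as receptor desensitization; 0% = DMSO with beta-PEA at EC80 and 100% = DMSO alone without agonist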
Ga16 antag count = inhibition of ATP-evoked calcium response in CHO-Ga16 cells, counter-screen for TAAR1 agonist project, cell-based, fluorescence; CHO-Ga16 ATP-induced calcium, Fluo-8 fluorescence; 39% of 2,400 active; inhibition, % at 3 µM; shares compounds with TAAR1 ag; AID 651952, 2012;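 active = inhibition above the plate's mean compound inhibition plus 3 SD, computed per plate, cut at about 22% in these data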;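 note: 0% = EC80 ATP with DMSO and 100% = DMSO wells without ATP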
* = called active by the depositor; i = inactive; ? = inconclusive; nt = no result given.

SMILES	Rce1 inhib	TAAR1 ag	VLA-4 inh	Platelet DG rel	TAAR1 antag	TAAR1 ag conf	Ga16 ag counter	TAAR1 desens	Ga16 antag count
Cc1ccc(OC(=O)c2ccc(Br)o2)cc1	i	87.2*	0.7	3.2	60.4*	51.1*	79.3*	40.9	51.1*
CCOc1ccc(NS(=O)(=O)c2ccc(C(=O)NCC(c3ccco3)N3CCCCC3)cc2)cc1 (stereo not drawn)	nt	84.0*	nt	nt	30.8	91.3*	41.0*	53.9*	38.2*
CCOc1ccccc1C(=O)N[C@H](C(=O)NCc1ccccc1)C(C)C	i	2.5	-66.2	-5.3	-10.0	nt	nt	nt	nt
O=C(NC(=S)N1CCCCCC1)c1ccccc1Cl	i	-1.1	46.1	3.0	9.6	nt	nt	nt	nt
CCOc1ccc(-c2c(C(=O)N/N=C/c3cccnc3)nnn2-c2nonc2N)cc1	i	8.1	5.9	3.6	-8.2	nt	nt	nt	nt
CCCn1c(=O)c(C(=O)NNC(=O)c2ccccc2Cl)c(O)c2ccccc21	i	112.0*	2.5	-4.2	54.6*	71.9*	64.8*	35.8	25.8*
CCOc1cccc(-c2c(C(=O)N/N=C/c3ccoc3)nnn2-c2nonc2N)c1	i	83.3*	-1.1	12.8	-2.6	73.1*	32.3*	7.1	9.2
CCN(CC)c1ccc(/C=C(\C#N)C(=O)c2ccc(Br)cc2)cc1	i	214.6*	i	8.7	90.9*	314.9*	325.0*	105.0*	102.6*
O=C(CCn1c(=S)[nH]c2ccccc2c1=O)NCCSCc1ccccc1	i	-0.5	5.0	-6.2	12.7	nt	nt	nt	nt
C[C@H]1CN[C@@H](CCO)/C1=C\c1ccccc1	nt	43.3*	nt	nt	-1.7	52.5*	0.7	28.8	10.0
CCOc1ccc(C(=O)NCC(=O)NC(C)CCc2ccccc2)cc1OCC (stereo not drawn)	i	1.4	-8.9	-5.4	-30.1	nt	nt	nt	nt
O=C(Nc1ccc(Cl)cc1)C1Cc2c(-c3ccccc3)ccnc2O1 (stereo not drawn)	nt	8.1	nt	nt	-1.9	nt	nt	nt	nt
Cc1cc(NC(=O)Nc2ccccc2[N+](=O)[O-])n(C)n1	i	-0.4	2.5	7.2	-4.7	nt	nt	nt	nt
N#C/C(=C\c1ccc(N2CCOCC2)o1)c1nc2ccccc2[nH]1	i	92.1*	-39.8	28.5	27.5	76.4*	100.5*	58.4*	52.2*
COc1ccc(-c2nnc3ccc(SC(C(C)=O)C(C)=O)nn23)cc1OC	i	-1.7	6.7	-3.3	0.4	nt	nt	nt	nt
CCOC(=O)C1=NN(C(=O)c2ccc(OC)cc2)C(O)(c2ccc(Cl)cc2)C1 (stereo not drawn)	i	65.3*	-10.7	2.4	11.1	80.3*	63.9*	41.0	29.6*
CCN(CC)c1ccc(Nc2nc(N3CCOCC3)c3ccccc3n2)cc1	i	12.3	-1.5	4.8	25.7	nt	nt	nt	nt
CCOc1cccc(/C=C(/C#N)c2nc3ccccc3[nH]2)c1OCC(=O)O	i	6.6	-0.4	-7.8	-18.1	nt	nt	nt	nt
O=C(O)C1CCCCC1C(=O)NCCc1cccc(Cl)c1 (stereo not drawn)	i	89.8*	3.8	-8.2	68.4*	87.9*	2.3	69.5*	-1.4
Cc1c(C=NNc2ccccc2)[nH]c(=O)[nH]c1=O	nt	57.7*	nt	nt	1.9	72.1*	3.5	36.1	11.4
O=C1Nc2ccccc2C(=O)C1(Cl)Cc1ccccc1 (stereo not drawn)	i	47.1*	0.1	1.2	8.7	16.7	7.8	24.3	7.1
CN(C(=O)c1cc(-c2cccs2)nn1-c1ccccc1)C1CCS(=O)(=O)C1 (stereo not drawn)	nt	0.2	nt	nt	21.2	nt	nt	nt	nt
Nc1ncnc2c1ncn2[C@@H]1O[C@H](C(=O)N[C@@H](CCc2ccccc2)C(=O)N2CCN(C(=O)N3CCCCC3)CC2)[C@@H](O)[C@H]1O	nt	1.2	nt	nt	-28.5	nt	nt	nt	nt
CCOc1ccc(NS(=O)(=O)c2ccc(C(=O)NCC3(N(C)C)CCCCC3)cc2)cc1	i	65.6*	11.6	-15.3	45.9	36.6	11.5	24.0	26.8*
COc1cc2c(cc1OC)C(C1(O)CCCCC1)NCC2 (stereo not drawn)	i	-0.6	-11.5	4.6	-0.8	nt	nt	nt	nt
SMILES	Rce1 inhib	TAAR1 ag	VLA-4 inh	Platelet DG rel	TAAR1 antag	TAAR1 ag conf	Ga16 ag counter	TAAR1 desens	Ga16 antag count
O=C(NCCc1ccccc1Cl)[C@@H]1CCCN1C(=O)[C@H](Cc1cccnc1)NC(=O)N1CCOCC1	nt	48.7*	nt	nt	10.9	77.0*	0.0	45.9	4.7
O=C(O)CC/C(=N/NC(=O)c1ccc(-c2ccccc2)cc1)c1ccccc1	i	-0.4	2.8	-0.4	9.6	nt	nt	nt	nt
CCOC(=O)C(NCCc1ccccc1F)(NC(C)=O)C(F)(F)F (stereo not drawn)	i	71.5*	8.0	-3.7	50.7*	101.0*	0.9	88.0*	0.2
COc1ccccc1CCn1cnc(-c2ccc(Br)cc2)c1CC(C)C	nt	65.0*	nt	nt	70.6*	82.0*	1.9	56.0*	10.0
CC(=O)c1c(C)[nH]c(C(=O)OCc2nnc(-c3ccc([N+](=O)[O-])cc3)o2)c1C	nt	48.1*	-4.3	nt	19.7	5.4	6.9	17.6	14.2
O=C(O)C1C2C=CC(C2)C1C(=O)NCCc1cccc(Cl)c1 (stereo not drawn)	i	nt	4.3	-32.0	nt	nt	1.4	nt	9.8
O=c1[nH]c(SCCc2ccccc2)nc2c1CCC2	nt	6.6	nt	nt	-7.8	nt	nt	nt	nt
CCOC(=O)C1CCN(C(=O)CSc2nc(N)cc(=O)[nH]2)CC1	i	4.0	7.8	0.4	1.9	nt	nt	nt	nt
CC(C)c1ccc(NC(=O)C2(C)Cc3c(-c4ccc(N(C)C)cc4)ccnc3O2)cc1 (stereo not drawn)	nt	-0.6	nt	nt	-17.2	nt	nt	nt	nt
COc1ccc(C(CCN2CCCCC2)c2c(OC)cc(OC)c3c(-c4ccccc4)cc(=O)oc23)cc1 (stereo not drawn)	i	67.7*	-0.5	2.0	31.7	65.7*	42.4*	52.5*	48.1*
